Source: ChEMBL document CHEMBL1143600, “Synthesis and pharmacology of ethylphenidate enantiomers: the human transesterification metabolite of methylphenidate and ethanol” (J Med Chem, 2005)
Structures can show the parent of a compound that is named as a salt.

Assays:
[1] = biological target: T1, Sodium-dependent noradrenaline transporter (Homo sapiens, UniProt P23975); assay: Inhibition of [3H]norepinephrine uptake in HEK293 cells expressing human norepinephrine transporter; format: functional, cell-based
T1 sequence (P23975 whole entry): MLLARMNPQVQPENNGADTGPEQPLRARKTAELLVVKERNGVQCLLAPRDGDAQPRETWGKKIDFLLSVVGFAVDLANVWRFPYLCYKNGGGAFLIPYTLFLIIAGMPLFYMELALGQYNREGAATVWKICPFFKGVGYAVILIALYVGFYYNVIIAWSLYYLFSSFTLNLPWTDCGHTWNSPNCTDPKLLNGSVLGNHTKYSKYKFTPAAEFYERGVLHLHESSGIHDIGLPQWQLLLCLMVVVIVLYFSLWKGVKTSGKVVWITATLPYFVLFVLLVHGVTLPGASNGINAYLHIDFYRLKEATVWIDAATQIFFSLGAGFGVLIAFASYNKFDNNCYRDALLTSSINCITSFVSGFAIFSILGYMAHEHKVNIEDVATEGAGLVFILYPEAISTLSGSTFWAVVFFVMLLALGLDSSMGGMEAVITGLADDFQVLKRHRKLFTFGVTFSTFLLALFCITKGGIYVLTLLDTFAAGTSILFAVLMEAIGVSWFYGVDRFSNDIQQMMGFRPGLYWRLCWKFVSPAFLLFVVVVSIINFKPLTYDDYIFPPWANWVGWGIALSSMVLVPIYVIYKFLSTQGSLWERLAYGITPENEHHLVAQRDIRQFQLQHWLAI

[2] = biological target: T1, Sodium-dependent noradrenaline transporter; assay: Displacement of [125I]RTI-55 from human Norepinephrine transporter expressed in HEK293 cells; format: cell-based
[3] = biological target: T2, Sodium-dependent serotonin transporter (Homo sapiens, UniProt P31645); assay: Inhibition of [3H]5-HT uptake in HEK293 cells expressing human serotonin transporter; format: functional, cell-based
T2 sequence (P31645 whole entry): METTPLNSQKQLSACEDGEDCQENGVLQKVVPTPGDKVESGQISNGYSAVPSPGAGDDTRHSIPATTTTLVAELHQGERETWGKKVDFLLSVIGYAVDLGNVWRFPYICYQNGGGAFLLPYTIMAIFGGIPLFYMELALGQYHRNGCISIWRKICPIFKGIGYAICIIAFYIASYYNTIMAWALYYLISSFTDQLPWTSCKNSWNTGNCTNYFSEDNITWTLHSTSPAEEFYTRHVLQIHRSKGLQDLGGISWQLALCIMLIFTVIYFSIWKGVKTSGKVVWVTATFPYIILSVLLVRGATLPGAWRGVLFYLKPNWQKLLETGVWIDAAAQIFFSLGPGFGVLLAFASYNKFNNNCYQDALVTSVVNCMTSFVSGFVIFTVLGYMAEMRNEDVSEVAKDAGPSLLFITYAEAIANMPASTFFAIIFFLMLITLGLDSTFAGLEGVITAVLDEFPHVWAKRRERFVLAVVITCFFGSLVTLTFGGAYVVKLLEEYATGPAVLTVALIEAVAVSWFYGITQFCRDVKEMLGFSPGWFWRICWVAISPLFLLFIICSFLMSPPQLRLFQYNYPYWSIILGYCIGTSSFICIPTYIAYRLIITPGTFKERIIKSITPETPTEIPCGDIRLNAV
Summary of the method: (§1)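 HEK293 cells expressing the human transporter were grown to confluence, triturated in Krebs-HEPES and preincubated 10 min with compound (six concentrations). Uptake was started with [3H]serotonin or [3H]dopamine at 20 nM final and stopped after 10 min by filtration over PEI-presoaked GF/C filters. Nonspecific uptake: 5 µM imipramine (SERT) or 5 µM mazindol (DAT). IC50 from triplicate curves, 2–3 independent determinations.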

[4] = biological target: T2, Sodium-dependent serotonin transporter; assay: Displacement of [125I]RTI-55 from human Serotonin transporter expressed in HEK293 cells; format: cell-based
Summary of the method: (§2)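 Membranes from HEK293 cells expressing the human transporter (grown to 80% confluence, lysed in 2 mM HEPES/1 mM EDTA, spun at 30000g). 10–15 µg protein was preincubated 10 min with compound in Krebs-HEPES pH 7.4 containing pargyline, tropolone, glucose and ascorbate. Nonspecific binding: 5 µM mazindol (DAT) or 5 µM imipramine (SERT). IC50 converted to Ki by Cheng-Prusoff.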

[5] = biological target: T3, Sodium-dependent dopamine transporter (Homo sapiens, UniProt Q01959); assay: Displacement of [125I]-RTI-55 from Dopamine transporter expressed in HEK293 cells; format: cell-based; summary of the method: as §2
T3 sequence (Q01959 whole entry): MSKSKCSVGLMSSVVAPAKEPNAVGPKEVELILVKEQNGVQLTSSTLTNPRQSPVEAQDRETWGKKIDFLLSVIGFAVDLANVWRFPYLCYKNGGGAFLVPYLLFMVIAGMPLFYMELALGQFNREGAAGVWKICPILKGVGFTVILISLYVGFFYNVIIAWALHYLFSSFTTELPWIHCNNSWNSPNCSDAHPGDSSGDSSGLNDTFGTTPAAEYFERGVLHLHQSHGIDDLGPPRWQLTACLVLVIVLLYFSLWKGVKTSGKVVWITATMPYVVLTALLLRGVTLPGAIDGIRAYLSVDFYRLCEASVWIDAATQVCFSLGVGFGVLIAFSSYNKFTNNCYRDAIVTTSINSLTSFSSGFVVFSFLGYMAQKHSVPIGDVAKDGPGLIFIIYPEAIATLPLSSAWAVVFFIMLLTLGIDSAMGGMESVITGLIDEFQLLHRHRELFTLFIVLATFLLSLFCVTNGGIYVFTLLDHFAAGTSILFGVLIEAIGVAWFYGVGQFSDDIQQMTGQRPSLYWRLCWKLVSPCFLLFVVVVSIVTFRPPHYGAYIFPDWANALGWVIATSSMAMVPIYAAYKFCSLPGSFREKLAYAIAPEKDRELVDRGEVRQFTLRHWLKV

[6] = biological target: T3, Sodium-dependent dopamine transporter; assay: Inhibition of [3H]dopamine uptake in HEK293 cells expressing human dopamine transporter; format: functional, cell-based; summary of the method: as §1

For `CCOC(=O)C(c1ccccc1)C1CCCCN1` (racemic), the IC50 [1] was 480 nM, the IC50 [2] was over 7.2 µM and the IC50 [3] was over 10 µM. It also gave an IC50 [4] of 7.54 µM, an IC50 [5] of 319 nM and an IC50 [6] of 95 nM.

`COC(=O)C(c1ccccc1)C1CCCCN1` (racemic) [METHYLPHENIDATE HYDROCHLORIDE] gave an IC50 [1] of 51 nM, an IC50 [2] of 0.788 µM and an IC50 [4] of over 10 µM.

`CCOC(=O)[C@@H](c1ccccc1)[C@@H]1CCCCN1` (stereo in doubt; (-)-2) was tested, and the IC50 [1] was over 10000 nM, the IC50 [2] was over 10 µM and the IC50 [3] was over 10 µM. It also gave an IC50 [4] of over 9.5 µM, an IC50 [5] of 2700 nM and an IC50 [6] of 1730 nM.
